Active and inactive are the calls of the source. The calls are words filed in the database; no cut-off is given here.
Columns and labels:
HPAC = assay: Induction of apoptosis in human HPAC CRL2119 cells after 72 hrs by crystal violet staining based assay; type: functional, cell-based
Summary of the method: (§1)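 Cells exposed 72 h to compound or DMSO vehicle, either at 1 and 10 μM or over 0.033–10 μM dose series. Surviving cells then stained with crystal violet and absorbance read at 562 nm. Effect expressed as % dead/apoptotic cells relative to DMSO, average of triplicates; dose curves n=6, run twice, mean ± SD, giving EC50.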

PC-3 = assay: Induction of apoptosis in human PC3 cells after 72 hrs by crystal violet staining based assay; type: functional, cell-based; summary of the method: as §1
Panc02 = assay: Induction of apoptosis in mouse Panc02 cells after 72 hrs by crystal violet staining based assay; type: functional, cell-based; summary of the method: as §1
A549 [1] = assay: Ratio of EC50 for mouse Panc02 cells to EC50 for human A549 cells harboring KRAS mutant; type: functional
Summary of the method: (§2)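 Ratio computed from EC50 values obtained by 72 h crystal violet survival assays (absorbance 562 nm) in each cell line, divided by the A549 EC50.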

A549 [2] = assay: Ratio of EC50 for human HPAC CRL2119 cells to EC50 for human A549 cells harboring KRAS mutant; type: functional; summary of the method: as §2
A549 [3] = assay: Ratio of EC50 for human PC3 cells to EC50 for human A549 cells harboring KRAS mutant; type: functional; summary of the method: as §2
A549 [4] = assay: Cytotoxicity against human A549 cells harboring KRAS mutant assessed as increase in apoptotic cells at 1 uM after 72 hrs by crystal violet staining based assay; type: functional, cell-based; summary of the method: as §1
A549 [5] = assay: (§3) Cytotoxicity against human A549 cells harboring KRAS mutant assessed as increase in apoptotic cells after 72 hrs by crystal violet staining based assay; type: functional, cell-based; summary of the method: as §1
[6] = as §3; type: functional, cell-based; conditions: A549, 72 h; summary of the method: as §1
[7] = Cytotoxicity against human A549 cells harboring KRAS mutant assessed as apoptotic cells at 10 uM after 72 hrs by crystal violet staining based assay; type: functional; summary of the method: as §1
[8] = Cytotoxicity against human A549 cells harboring KRAS mutant assessed as cell death at 1 uM after 72 hrs by crystal violet staining based assay; type: functional
Summary of the method: (§4)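 Cells treated with compound or DMSO vehicle for 72 h at 0.033–10 uM, then stained with crystal violet; absorbance at 562 nm taken as live cell number. Cell death read at 1 uM relative to DMSO controls. n=6, performed twice; mean ± SD.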

Stathmin (Homo sapiens) = target: T1, Stathmin (Homo sapiens) (UniProt P16949); assay: Increase in STMN1 phosphorylation in human A549 cells harboring KRAS mutant at 1 uM after 8 hrs by Western blot analysis; type: cell-based
T1 sequence (whole entry): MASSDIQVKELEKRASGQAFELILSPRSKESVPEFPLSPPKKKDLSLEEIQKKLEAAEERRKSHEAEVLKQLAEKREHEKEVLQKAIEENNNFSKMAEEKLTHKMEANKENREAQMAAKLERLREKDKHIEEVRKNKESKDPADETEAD
Summary of the method: (§5)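 A549 cells given serum-containing medium with DMSO or 1 μM compound for 8, 24 or 48 h. Lysates immunoblotted for cyclin A2, cyclin B1, phospho-Rb, total Rb and phospho-STMN1. Two independent experiments.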

[9] = Cytotoxicity against human HPAC CRL2119 cells assessed as cell death at 1 uM after 72 hrs by crystal violet staining based assay; type: functional; summary of the method: as §4
A549 [10] = assay: Induction of apoptosis in human A549 cells harboring KRAS mutant assessed as blockage of G2/M transition phase at 1 uM after 24 hrs by propidium iodide staining based flow cytometry; type: functional, cell-based
Summary of the method: (§6)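 Serum-starved 24 h to block in G1/G0, then returned to FBS-containing medium with test agent at 1 μM for a further 24 h. 0.5 × 10^6 treated cells stained with propidium iodide and analysed by flow cytometry, gating G1, S, G2/M plus apoptotic and necrotic populations. n=4–5 repeats.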

[11] = Cytotoxicity against human PC3 cells assessed as cell death at 1 uM after 72 hrs by crystal violet staining based assay; type: functional, PC-3; summary of the method: as §4
[12] = Therapeutic index, ratio of EC50 for NHBE cells to EC50 for human A549 cells harboring KRAS mutant; type: cell-based; conditions: NHBE cells versus A549 cells harboring KRAS mutant, read-out: Ratio EC50; summary of the method: as §2
[13] = Effect on cell cycle in NHBE cells at 1 uM after 24 hrs by propidium iodide staining based flow cytometry; conditions: human; summary of the method: as §6
[14] = Cytotoxicity against mouse Panc02 cells assessed as cell death at 1 uM after 72 hrs by crystal violet staining based assay; type: functional; summary of the method: as §4
[15] = Cytotoxicity against NHBE cells assessed as decrease in cell viability at 0.01 to 10 uM after 72 hrs by crystal violet staining based assay; type: toxicity; conditions: human; summary of the method: as §1
A549 [16] = assay: Suppression of cyclin A2 level in human A549 cells harboring KRAS mutant at 1 uM after 8 to 48 hrs by Western blot analysis; type: functional, cell-based; summary of the method: as §5
[17] = target: T2, Retinoblastoma-associated protein (Homo sapiens) (UniProt P06400); assay: Inhibition of phosphorylated retinoblastoma protein level in human A549 cells harboring KRAS mutant at 1 uM after 8 to 48 hrs by Western blot analysis; type: cell-based; summary of the method: as §5
T2 sequence (whole entry): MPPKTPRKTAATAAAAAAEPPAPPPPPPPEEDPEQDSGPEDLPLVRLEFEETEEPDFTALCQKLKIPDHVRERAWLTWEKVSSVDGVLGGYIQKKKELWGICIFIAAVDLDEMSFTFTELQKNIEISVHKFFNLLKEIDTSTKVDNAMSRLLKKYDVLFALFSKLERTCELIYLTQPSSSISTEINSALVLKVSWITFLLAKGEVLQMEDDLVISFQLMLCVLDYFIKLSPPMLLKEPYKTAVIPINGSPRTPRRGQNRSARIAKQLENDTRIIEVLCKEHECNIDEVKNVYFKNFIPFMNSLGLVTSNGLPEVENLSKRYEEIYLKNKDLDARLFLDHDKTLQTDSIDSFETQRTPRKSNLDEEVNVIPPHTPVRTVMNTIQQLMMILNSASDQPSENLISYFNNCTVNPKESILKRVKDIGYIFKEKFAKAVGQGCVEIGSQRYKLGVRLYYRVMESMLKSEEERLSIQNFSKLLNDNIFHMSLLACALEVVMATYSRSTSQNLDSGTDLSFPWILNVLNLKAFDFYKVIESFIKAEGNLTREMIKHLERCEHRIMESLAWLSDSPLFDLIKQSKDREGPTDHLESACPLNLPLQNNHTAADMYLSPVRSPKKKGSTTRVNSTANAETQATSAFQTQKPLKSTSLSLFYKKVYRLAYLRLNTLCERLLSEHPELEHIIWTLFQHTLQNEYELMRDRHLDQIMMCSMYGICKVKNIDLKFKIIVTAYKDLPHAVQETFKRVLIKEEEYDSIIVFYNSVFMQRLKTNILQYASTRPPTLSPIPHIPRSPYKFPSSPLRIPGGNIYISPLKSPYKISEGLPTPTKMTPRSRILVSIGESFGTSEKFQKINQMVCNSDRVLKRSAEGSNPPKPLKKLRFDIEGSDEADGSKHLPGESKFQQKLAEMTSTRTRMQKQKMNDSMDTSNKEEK

[18] = Cell cycle arrest in human PC3 cells assessed as inhibition of S phase at 1 uM after 24 hrs by propidium iodide staining based flow cytometry; type: functional; conditions: PC-3; summary of the method: as §6
[19] = Cell cycle arrest in human PC3 cells assessed as blockage of G1 phase at 1 uM after 24 hrs by propidium iodide staining based flow cytometry; type: functional; conditions: PC-3; summary of the method: as §6

With `CCn1ccc2cc(/C=C3\CCc4ccc(F)cc4C3=O)ccc21` the Activity (HPAC) was “Dose-dependent effect”, the EC50 (HPAC) was 310 nM and the Activity (PC-3) was “Dose-dependent effect”. For the same compound, the EC50 (PC-3; PC-3, 72 h) was 450 nM, the Activity (Panc02) was “Dose-dependent effect” and the EC50 (Panc02; Panc02, 72 h) was 590 nM. For the same compound, the “Ratio EC50” value (A549 [1]) was over 4, the Ratio EC50 (A549 [2]) was 2.8 and the “Ratio EC50” value (A549 [3]) was over 4. The Activity (A549 [4]) was “Active”, the Activity (A549 [5]) was “Dose-dependent effect” and the EC50 [6] was 110 nM.
In the case of `COc1cc2c(cc1OC)C(=O)/C(=C/c1ccc3ccn(C)c3c1)CC2`, the Activity (A549 [4]) is reported as “Active”, the Activity (A549 [5]) is reported as “Dose-dependent effect” and the EC50 [6] is reported as 10000 nM.
For `O=C1/C(=C/c2ccc3[nH]ccc3c2)CCc2ccccc21`, the Activity (A549 [4]) was “Active”, the Activity (A549 [5]) was “Dose-dependent effect” and the EC50 [6] was 1130 nM.
For `Cn1ccc2cc(/C=C3\CCc4ccccc4C3=O)ccc21`, the Activity (A549 [4]) was “Active”, the Activity (A549 [5]) was “Dose-dependent effect” and the EC50 [6] was 470 nM.
With `O=C1/C(=C/c2ccc3[nH]ccc3c2)CCc2ccc(Br)cc21` the Activity [7] was 16% and the Activity (A549 [5]) was “Dose-dependent effect”.
With `CCn1ccc2cc(/C=C3\CCc4ccc(Br)cc4C3=O)ccc21` the Activity (A549 [5]) was “Dose-dependent effect”.
In the case of `CCn1ccc2cc(/C=C3\CCc4ccc(OC)cc4C3=O)ccc21`, the Activity (A549 [4]) is reported as “Active”, the Activity (A549 [5]) is reported as “Dose-dependent effect” and the EC50 [6] is reported as 3000 nM.
With `Cn1ccc2cc(/C=C3\CCc4ccc(F)cc4C3=O)ccc21` the Activity (A549 [4]) was “Active”, the Activity (A549 [5]) was “Dose-dependent effect” and the EC50 [6] was 200 nM.
For `O=C1/C(=C/c2ccc3[nH]ccc3c2)CCc2ccc(F)cc21`, the Activity (A549 [4]) was “Active”, the Activity (A549 [5]) was “Dose-dependent effect” and the EC50 [6] was 270 nM.
With `CC(C)(C)OC(=O)n1ccc2cc(/C=C3\CCc4ccc(F)cc4C3=O)ccc21` the Activity (A549 [5]) was “Dose-dependent effect”.
With `Cn1ccc2ccc(/C=C3\CCc4ccc(Br)cc4C3=O)cc21` the Activity [7] was 26% and the Activity (A549 [5]) was “Dose-dependent effect”.
With `CCn1ccc2cc(/C=C3\CCc4ccccc4C3=O)ccc21` the Activity (A549 [4]) was “Active”, the Activity (A549 [5]) was “Dose-dependent effect” and the EC50 [6] was 460 nM.
With `Cn1ccc2cc(/C=C3\CCc4ccc(Br)cc4C3=O)ccc21` the Activity [7] was 21% and the Activity (A549 [5]) was “Dose-dependent effect”.
For `CC(C)(C)OC(=O)n1ccc2cc(/C=C3\CCc4ccccc4C3=O)ccc21`, the Activity (A549 [5]) was “Dose-dependent effect”.
With `O=C1/C(=C/c2ccc3c(ccn3Cc3ccccc3)c2)CCc2ccc(F)cc21` the Activity (A549 [5]) was “Dose-dependent effect”.
In the case of `COc1ccc2c(c1)C(=O)/C(=C/c1ccc3c(ccn3C)c1)CC2`, the Activity (A549 [4]) is reported as “Active”, the Activity (A549 [5]) is reported as “Dose-dependent effect” and the EC50 [6] is reported as 3000 nM.
For `COc1ccc2c(c1)C(=O)/C(=C/c1ccc3[nH]ccc3c1)CC2`, the Activity [8] was 80%, the Activity (Stathmin (Homo sapiens)) was “Active” and the Activity [9] was under 40%. For the same compound, the Activity (A549 [10]) was “Active”, the Activity [11] was under 40% and the selectivity ratio [12] was over 18. The Activity [13] was “Non-Toxic”, the Activity (A549 [4]) was “Active” and the Activity [14] was under 40%. For the same compound, the Activity [15] was “Non-Toxic”, the Activity (A549 [16]) was “Active” and the Activity (A549 [5]) was “Dose-dependent effect”. For the same compound, the EC50 [6] was 550 nM and the inhibition [17] was “Active”.
In the case of `CC(=O)n1ccc2cc(/C=C3\CCc4ccc(F)cc4C3=O)ccc21`, the Activity [7] is reported as 28% and the Activity (A549 [5]) is reported as “Dose-dependent effect”.
For `Cn1ccc2ccc(/C=C3\CCc4ccccc4C3=O)cc21`, the Activity (A549 [4]) was “Active”, the Activity (A549 [5]) was “Dose-dependent effect” and the EC50 [6] was 470 nM.
With `COc1ccc2c(c1)C(=O)/C(=C/c1ccc3ccn(C)c3c1)CC2` the Activity (A549 [4]) was “Active”, the Activity (A549 [5]) was “Dose-dependent effect” and the EC50 [6] was 5800 nM.
For `CCn1ccc2cc(/C=C3\CCc4cc(OC)c(OC)cc4C3=O)ccc21`, the Activity [7] was 19% and the Activity (A549 [5]) was “Dose-dependent effect”.
For `COc1cc(/C=C2\CCc3ccc(F)cc3C2=O)cc(OC)c1OC`, the inhibition [18] was “Active” and the Activity [19] was “Active”.
With `COc1cc2c(cc1OC)C(=O)/C(=C/c1ccc3c(ccn3C)c1)CC2` the Activity (A549 [5]) was “Dose-dependent effect”.

Source: ChEMBL document CHEMBL3868602, “Novel synthetic chalcones induce apoptosis in the A549 non-small cell lung cancer cells harboring a KRAS mutation” (Bioorg Med Chem Lett, 2016)
